The source made the active and inactive calls. The calls are words filed in the database; no cut-off is given here.
Tests used:
[1] = tested on: SK-BR-3; test: Cell cycle arrest in human SK-BR-3 cells assessed as accumulation at G1 phase at 0.10 uM after 3 hrs using propidium iodide staining by FACS analysis; format: functional
Method in brief: (§1)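 SKBR-3 cells in RPMI1640 with 10% heat-inactivated FBS at 37 °C and 5% CO₂ were treated for the stated times. Cells were fixed overnight in 70% EtOH at −20 °C, then stained with propidium iodide buffer (38 mM sodium citrate pH 7.5, 69 µM PI, 120 µg/mL RNase A) for 15 min at room temperature in the dark. Up to 1×10⁴ gated cells were analyzed by flow cytometry, giving percent distribution per phase.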

[2] = tested on: SK-BR-3; test: Cell cycle arrest in human SK-BR-3 cells assessed as accumulation at Sub-G1 phase at 0.10 uM after 6 hrs using propidium iodide staining by FACS analysis; format: functional
[3] = tested on: SK-BR-3; test: Cell cycle arrest in human SK-BR-3 cells assessed as accumulation at G1 phase at 0.10 uM after 12 hrs using propidium iodide staining by FACS analysis; format: functional; method in brief: as §1
[4] = tested on: SK-BR-3; test: Cell cycle arrest in human SK-BR-3 cells assessed as accumulation at G2/M phase at 0.10 uM after 12 hrs using propidium iodide staining by FACS analysis; format: functional; method in brief: as §1
[5] = tested on: SK-BR-3; test: Cell cycle arrest in human SK-BR-3 cells assessed as accumulation at G1 phase at 0.50 uM after 12 hrs using propidium iodide staining by FACS analysis; format: functional; method in brief: as §1
[6] = tested on: SK-BR-3; test: Cell cycle arrest in human SK-BR-3 cells assessed as accumulation at G1 phase at 5 uM after 12 hrs using propidium iodide staining by FACS analysis; format: functional; method in brief: as §1
[7] = tested on: SK-BR-3; test: Cell cycle arrest in human SK-BR-3 cells assessed as accumulation at Sub-G1 phase at 0.50 uM after 18 hrs using propidium iodide staining by FACS analysis; format: functional
[8] = tested on: SK-BR-3; test: Cell cycle arrest in human SK-BR-3 cells assessed as accumulation at G1 phase at 0.50 uM after 18 hrs using propidium iodide staining by FACS analysis; format: functional; method in brief: as §1
[9] = tested on: SK-BR-3; test: Cell cycle arrest in human SK-BR-3 cells assessed as accumulation at S phase at 0.10 uM after 24 hrs using propidium iodide staining by FACS analysis; format: functional; method in brief: as §1
[10] = tested on: SK-BR-3; test: Cell cycle arrest in human SK-BR-3 cells assessed as accumulation at G2/M phase at 0.10 uM after 24 hrs using propidium iodide staining by FACS analysis; format: functional; method in brief: as §1
[11] = tested on: SK-BR-3; test: Cell cycle arrest in human SK-BR-3 cells assessed as accumulation at G1 phase at 5 uM after 24 hrs using propidium iodide staining by FACS analysis; format: functional; method in brief: as §1
[12] = tested on: SK-BR-3; test: Cell cycle arrest in human SK-BR-3 cells assessed as accumulation at S phase at 5 uM after 24 hrs using propidium iodide staining by FACS analysis; format: functional
[13] = tested on: CCRF-CEM; test: Growth inhibition of human CCRF-CEM cells after 48 hrs by SRB assay; format: functional
[14] = tested on: A549; test: Growth inhibition of human A549 cells after 48 hrs by SRB assay; format: functional
[15] = tested on: HOP-92; test: Growth inhibition of human HOP92 cells after 48 hrs by SRB assay; format: functional
[16] = tested on: SNB-75; test: Growth inhibition of human SNB75 cells after 48 hrs by SRB assay; format: functional
[17] = tested on: OVCAR-5; test: Growth inhibition of human OVCAR5 cells after 48 hrs by SRB assay; format: functional
[18] = tested on: NCI/ADR-RES; test: Growth inhibition of human NCI/ADR-RES cells after 48 hrs by SRB assay; format: functional
[19] = tested on: ACHN; test: Growth inhibition of human ACHN cells after 48 hrs by SRB assay; format: functional
[20] = tested on: DU-145; test: Growth inhibition of human DU145 cells after 48 hrs by SRB assay; format: functional
[21] = tested on: HT-29; test: Antitumor activity against human HT-29 cells xenografted in BALB/c athymic nu/nu mouse assessed as decrease in tumor size at 5 mg/kg/day, ip administered 5 times per week for 3 weeks; format: functional, organism-based
Method in brief: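 Athymic BALB/c nu/nu mice received s.c. HT29 cells in Matrigel, 200 µL per site at two flank sites. Treatment started at ~200 mm³: 5 mg/kg/d i.p., five times weekly for three weeks, in 1% DMSO/sesame oil; controls got vehicle. Three mice per group. Tumors were measured twice weekly by caliper, volume = width²×length/2. Tumors were excised and weighed at the end.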

[22] = tested on: Mus musculus; test: Toxicity in BALB/c athymic nu/nu mouse xenografted with human HT-29 cells assessed as effect on body weight at 5 mg/kg/day, ip administered 5 times per week for 3 weeks; format: organism-based; design: route intraperitoneal; settings: in vivo, 504 h
Method in brief: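 BALB/c nu/nu mice, three per group, each inoculated s.c. with HT29 cells in Matrigel at two sites. Dosing began once tumors reached about 200 mm³: 5 mg/kg/d i.p., five times weekly for three weeks, in sesame oil with 1% DMSO. Controls received vehicle only. Body weight was recorded weekly.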

[23] = Cmax in Sprague-Dawley rat plasma at 20 mg/kg, ip; format: ADME, organism-based; design: dose 20 mg/kg, route intraperitoneal
Method in brief: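 Male Sprague–Dawley rats (300–350 g, n=3), fasted overnight, received one i.p. dose in PBS with 0.1% Tween80 and 20% DMSO. Blood (150 µL) was drawn from saphenous and femoral veins into heparinized tubes at 0–24 h, and plasma was stored at –20 °C. Samples underwent tert-butyl methyl ether/n-hexane extraction, then C18 isocratic LC-MS/MS in MRM mode with an internal standard; the method was validated over 0.1–100 ng/mL.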

[24] = tested on: SK-BR-3; test: Cell cycle arrest in human SK-BR-3 cells assessed as accumulation at G2/M phase at 5 uM after 3 hrs using propidium iodide staining by FACS analysis; format: functional; method in brief: as §1
[25] = tested on: SK-BR-3; test: Cell cycle arrest in human SK-BR-3 cells assessed as accumulation at G2/M phase at 0.50 uM after 3 hrs using propidium iodide staining by FACS analysis; format: functional; method in brief: as §1
[26] = tested on: SK-BR-3; test: Cell cycle arrest in human SK-BR-3 cells assessed as accumulation at Sub-G1 phase at 0.50 uM after 3 hrs using propidium iodide staining by FACS analysis; format: functional
[27] = tested on: SK-BR-3; test: Cell cycle arrest in human SK-BR-3 cells assessed as accumulation at G2/M phase at 0.25 uM after 3 hrs using propidium iodide staining by FACS analysis; format: functional; method in brief: as §1
[28] = tested on: SK-BR-3; test: Cell cycle arrest in human SK-BR-3 cells assessed as accumulation at S phase at 0.25 uM after 3 hrs using propidium iodide staining by FACS analysis; format: functional
[29] = tested on: SK-BR-3; test: Cell cycle arrest in human SK-BR-3 cells assessed as accumulation at Sub-G1 phase at 0.10 uM after 12 hrs using propidium iodide staining by FACS analysis; format: functional
[30] = read-out: LC50 (the source's name)

Cc1ccc(C)c(COc2cc(NC(=O)c3ccc4c(c3)OCO4)ccc2N(C)S(C)(=O)=O)c1
Activity [1]: 70.84% | Activity [2]: 3.6% | Activity [3]: 73.14% | Activity [4]: 12.05% | Activity [5]: 63.15% | Activity [6]: 63.71% | Activity [7]: 8.47% | Activity [8]: 61.19% | Activity [9]: 8.91% | Activity [10]: 11.23% | Activity [11]: 31.87% | Activity [12]: 11.53% | GI50 [13]: 48.5 nM | TGI [13]: > 100000 nM | growth inhibition (GI) [13]: Dose-dependent effect | CC50 [13, 30]: > 100000 nM | growth inhibition (GI) [14]: Dose-dependent effect | GI50 ([14]; A549, 48 h): 278 nM | TGI ([14]; A549, 48 h): 13600 nM | CC50 ([14]; A549, 48 h, read-out: LC50 (the source's name)): > 100000 nM | growth inhibition (GI) [15]: Dose-dependent effect | GI50 ([15]; HOP-92, 48 h): 3220 nM | TGI ([15]; HOP-92, 48 h): > 100000 nM | CC50 ([15]; HOP-92, 48 h, read-out: LC50 (the source's name)): > 100000 nM | growth inhibition (GI) [16]: Dose-dependent effect | GI50 ([16]; SNB-75, 48 h): 266 nM | CC50 ([16]; SNB-75, 48 h, read-out: LC50 (the source's name)): > 100000 nM | growth inhibition (GI) [17]: Dose-dependent effect | GI50 ([17]; OVCAR-5, 48 h): 538 nM | TGI ([17]; OVCAR-5, 48 h): > 100000 nM | GI50 [18]: 56.2 nM | TGI [18]: 407 nM | growth inhibition (GI) [18]: Dose-dependent effect | CC50 [18, 30]: > 100000 nM | GI50 [19]: 687 nM | TGI [19]: > 100000 nM | growth inhibition (GI) [19]: Dose-dependent effect | CC50 [19, 30]: > 100000 nM | growth inhibition (GI) [20]: Dose-dependent effect | GI50 ([20]; DU-145, 48 h): 159 nM | TGI ([20]; DU-145, 48 h): 457 nM | CC50 ([20]; DU-145, 48 h, read-out: LC50 (the source's name)): > 100000 nM | Activity [21]: Active | Activity [22]: Non-toxic | Cmax [23]: 1500 ng/mL | Activity [24]: 11.57% | Activity [25]: 11.54% | Activity [26]: 3.43% | Activity [27]: 10.77% | Activity [28]: 16.34% | Activity [29]: 5.27%
